Results taken from ChEMBL document CHEMBL1123476, “Synthesis of congeners and prodrugs of the benzene maleimide photoadduct mitindomide as potential antitumor agents. 2” (J Med Chem, 1986).
Where “and” joins values, the source holds several entries; their conditions need not be identical. Equal entries are not always repeated.

What was measured:
P388 [1] = assay: Antitumor activity in P-388 lymphocytic leukemia system at 200 mg/kg dose levels per injection.; type: functional, Mus musculus
Summary of the method: (§1)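 P-388 leukemia in animals, Q01D×09 schedule: dose given daily for 9 days, in mg/kg per injection. Read-outs are survivors on day 4 (live/total animals), body-weight difference test minus control (g), and % T/C (median lifetime of treated ÷ median lifetime of controls × 100). Some compounds were tested in independent runs at different times.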

P388 [2] = assay: (§2) Antitumor activity in P-388 lymphocytic leukemia system at 100 mg/kg dose levels per injection.; type: functional, Mus musculus
Summary of the method: (§3)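 P-388 leukemia in vivo, dosed Q01D×09 (one injection daily for 9 days, mg/kg per injection). Activity is %T/C, the median lifetime of treated animals divided by that of controls, ×100. Live animals on day 4 were counted against the total (survivors day 4). Repeat tests were done independently at different times.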

P388 [3] = assay: Antitumor activity in P-388 lymphocytic leukemia system at 25 mg/kg dose levels per injection; type: functional, Mus musculus; summary of the method: as §3
P388 [4] = assay: (§4) Antitumor activity in P-388 lymphocytic leukemia system at 50 mg/kg dose levels per injection.; type: functional, Mus musculus; summary of the method: as §1
[5] = Solubility was determined; INS= less than 0.1; type: physicochemical
P388 [6] = assay: Compound was tested for antitumor activity in P-388 lymphocytic leukemia system at 25 mg/kg dose levels per injection; type: functional, Mus musculus; summary of the method: as §3
P388 [7] = assay: Compound was tested for antitumor activity in P-388 lymphocytic leukemia system. at 200 mg/kg dose levels per injection; type: functional, Mus musculus; summary of the method: as §3
P388 [8] = assay: Compound was tested for antitumor activity in P-388 lymphocytic leukemia system at 200 mg/kg dose levels per injection; type: functional, Mus musculus; summary of the method: as §3
P388 [9] = assay: as §4; type: functional, Mus musculus; summary of the method: as §3; remark: listed apart in the source
P388 [10] = assay: Compound was tested for antitumor activity in P-388 lymphocytic leukemia system at 25 mg/kg dose levels per injection; 6/6; type: functional, Mus musculus; summary of the method: as §1
P388 [11] = assay: as §2; type: functional, Mus musculus; summary of the method: as §1; remark: listed apart in the source
P388 [12] = assay: Compound was tested for antitumor activity in P-388 lymphocytic leukemia system at 200 mg/kg dose levels per injection; 3/6; type: functional, Mus musculus; summary of the method: as §1
P388 [13] = assay: Compound was tested for antitumor activity in P-388 lymphocytic leukemia system at 12.5 mg/kg dose levels per injection; 6/6; type: functional, Mus musculus; summary of the method: as §1
P388 [14] = assay: Compound was tested for antitumor activity in P-388 lymphocytic leukemia system at 12.5 mg/kg dose levels per injection; type: functional, Mus musculus; summary of the method: as §3
P388 [15] = assay: Compound was tested for antitumor activity in P-388 lymphocytic leukemia system at 200 mg/kg dose levels per injection; 5/6; type: functional, Mus musculus; summary of the method: as §1
P388 [16] = assay: Compound was tested for antitumor activity in P-388 lymphocytic leukemia system at 200 mg/kg dose levels per injection.; type: functional, organism-based; parameters: dose 200 mg/kg; details: Mus musculus; summary of the method: as §3
P388 [17] = assay: Compound was tested for antitumor activity in P-388 lymphocytic leukemia system The difference in body weight was calculated at 12.5 mg/kg dose levels per injection; type: functional, Mus musculus
P388 [18] = assay: Compound was tested for antitumor activity in P-388 lymphocytic leukemia system at 100 mg/kg dose levels per injection; 5/6; type: functional, Mus musculus; summary of the method: as §1
P388 [19] = assay: Compound was tested for antitumor activity in P-388 lymphocytic leukemia system at 68.8 mg/kg dose levels per injection; type: functional, Mus musculus; summary of the method: as §3
P388 [20] = assay: Compound was tested for antitumor activity in P-388 lymphocytic leukemia system at 24.8 mg/kg dose levels per injection; 6/6; type: functional, Mus musculus; summary of the method: as §1
P388 [21] = assay: Compound was tested for antitumor activity in P-388 lymphocytic leukemia system and the difference in body weight was calculated at 41.3 mg/kg dose levels per injection; type: functional, Mus musculus
P388 [22] = assay: Compound was tested for antitumor activity in P-388 lymphocytic leukemia system at 191.2 mg/kg dose levels per injection; 0/6; type: functional, Mus musculus; summary of the method: as §1
P388 [23] = assay: Compound was tested for antitumor activity in P-388 lymphocytic leukemia system and the difference in body weight was calculated at 114.7 mg/kg dose levels per injection; type: functional, Mus musculus
P388 [24] = assay: Compound was tested for antitumor activity in P-388 lymphocytic leukemia system at 114.7 mg/kg dose levels per injection; 2/6; type: functional, Mus musculus; summary of the method: as §1
P388 [25] = assay: Compound was tested for antitumor activity in P-388 lymphocytic leukemia system at 24.8 mg/kg dose levels per injection; type: functional, Mus musculus; summary of the method: as §3
P388 [26] = assay: Compound was tested for antitumor activity in P-388 lymphocytic leukemia system. The difference in body weight was calculated at 24.8 mg/kg dose levels per injection; type: functional, Mus musculus
P388 [27] = assay: Compound was tested for antitumor activity in P-388 lymphocytic leukemia system and the difference in body weight was calculated at 68.8 mg/kg dose levels per injection; type: functional, Mus musculus
P388 [28] = assay: Compound was tested for antitumor activity in P-388 lymphocytic leukemia system at 68.8 mg/kg dose levels per injection; 6/6; type: functional, Mus musculus; summary of the method: as §1
P388 [29] = assay: Compound was tested for antitumor activity in P-388 lymphocytic leukemia system at 41.3 mg/kg dose levels per injection; 6/6; type: functional, Mus musculus; summary of the method: as §1
P388 [30] = assay: Compound was tested for antitumor activity in P-388 lymphocytic leukemia system at 41.3 mg/kg dose levels per injection; type: functional, Mus musculus; summary of the method: as §3
P388 [31] = assay: Antitumor activity in P-388 lymphocytic leukemia system and the difference in body weight was calculated at 50 mg/kg dose levels per injection.; type: functional, Mus musculus; details: 50 mg/kg
P388 [32] = assay: Compound was tested for antitumor activity in P-388 lymphocytic leukemia system at 100 mg/kg dose levels per injection; 0/6; type: functional, Mus musculus; summary of the method: as §1
P388 [33] = assay: Compound was tested for antitumor activity in P-388 lymphocytic leukemia system at 100 mg/kg dose levels per injection; 3/6; type: functional, Mus musculus; summary of the method: as §1
P388 [34] = assay: Compound was tested for antitumor activity in P-388 lymphocytic leukemia system at 200 mg/kg dose levels per injection; 0/6; type: functional, Mus musculus; summary of the method: as §1
P388 [35] = assay: Compound was tested for antitumor activity in P-388 lymphocytic leukemia system at 100 mg/kg dose levels per injection; Toxic; type: functional, organism-based; parameters: dose 100 mg/kg; details: Mus musculus; summary of the method: as §3
[36] = Solubility was determined; type: physicochemical
P388 [37] = assay: Antitumor activity in P-388 lymphocytic leukemia system at 25 mg/kg dose levels per injection.; type: functional, Mus musculus; summary of the method: as §1
P388 [38] = assay: Antitumor activity in P-388 lymphocytic leukemia system and the difference in body weight was calculated at 25 mg/kg dose levels per injection.; type: functional, Mus musculus; details: 25 mg/kg
P388 [39] = assay: Antitumor activity in P-388 lymphocytic leukemia system and the difference in body weight calculated at 100 mg/kg dose levels per injection.; type: functional, Mus musculus
P388 [40] = assay: Compound was tested for antitumor activity in P-388 lymphocytic leukemia system and the difference in body weight was calculated at 12.5 mg/kg dose levels per injection; type: functional, Mus musculus

SMILES: CC12C=CC(C)(C3C(=O)NC(=O)C31)C1C3C(=O)NC(=O)C3C12 (centres undefined)
- Survivors at day 4 (P388 [1]): 6
- T/C (P388 [2]): 109%
- Weight difference (P388 [2]): -4.8 g
- T/C (P388 [3]): 103%
- Survivors at day 4 (P388 [4]): 6
- Solubility [5]: Insoluble
- Weight difference (P388 [6]): -1.5 g
- T/C (P388 [7]): 97%
- Weight difference (P388 [8]): -6.1 g
- T/C (P388 [9]): 108%
- Weight difference (P388 [9]): -3.7 g
- Survivors at day 4 (P388 [10]): 6
- Survivors at day 4 (P388 [11]): 6

SMILES: O=C1NC(=O)C2C3C=CC(C12)C1C2C(=O)NC(=O)C2C31 (centres undefined)
- Survivors at day 4 (P388 [12]): 3
- Survivors at day 4 (P388 [13]): 6
- T/C (P388 [2]): 94%
- Weight difference (P388 [2]): -3.4 g
- T/C (P388 [2]; 100 mg/kg): 177%
- T/C (P388 [3]; 25 mg/kg): 149% and 142%
- T/C (P388 [14]): 119%
- Survivors at day 4 (P388 [15]): 5
- Survivors at day 4 (P388 [4]): 6
- T/C (P388 [16]): Toxic
- Weight difference (P388 [17]): 0.2 g
- Solubility [5]: Insoluble
- Weight difference (P388 [8]; 200 mg/kg): -7.3 g and -3.1 g
- T/C (P388 [9]; 50 mg/kg): 172% and 168%
- Weight difference (P388 [9]; 50 mg/kg): -2.2 g and -2 g
- Survivors at day 4 (P388 [18]): 5
- Survivors at day 4 (P388 [10]): 6
- Survivors at day 4 (P388 [11]): 6

SMILES: CN1CCN(CN2C(=O)C3C4C=CC(C3C2=O)C2C3C(=O)N(CN5CCN(C)CC5)C(=O)C3C42)CC1.Cl (centres undefined)
- T/C (P388 [19]): 172%
- Survivors at day 4 (P388 [20]): 6
- Weight difference (P388 [21]): -1.8 g
- Survivors at day 4 (P388 [22]): 0
- Weight difference (P388 [23]): -5.9 g
- Survivors at day 4 (P388 [24]): 2
- T/C (P388 [25]): 113%
- Weight difference (P388 [26]): 1.2 g
- Weight difference (P388 [27]): -4.6 g
- Survivors at day 4 (P388 [28]): 6
- Survivors at day 4 (P388 [29]): 6
- T/C (P388 [30]): 130%

SMILES: O=C1C2C3C=CC(C2C(=O)N1CO)C1C2C(=O)N(CO)C(=O)C2C31 (centres undefined)
- Survivors at day 4 (P388 [13]): 6
- T/C (P388 [3]; 25 mg/kg): 140% and 157%
- T/C (P388 [14]): 105%
- Weight difference (P388 [31]): -5.6 g and -6.5 g
- Survivors at day 4 (P388 [4]): 6
- T/C (P388 [16]): Toxic
- Survivors at day 4 (P388 [32]): 0
- Survivors at day 4 (P388 [33]): 3
- Survivors at day 4 (P388 [34]): 0
- T/C (P388 [35]): Toxic
- T/C (P388 [9]; 50 mg/kg): 195% and 208%
- Solubility [36]: 0.8%
- Survivors at day 4 (P388 [37]): 6
- Weight difference (P388 [38]): -2.5 g and -3.3 g
- Weight difference (P388 [39]): -8.2 g
- Weight difference (P388 [40]): -0.7 g
